Measured values as given in ChEMBL document CHEMBL2169836 (J Med Chem, 2012).
The source made the active and inactive calls. The rule behind the calls is not given here.

Legend:
[1] = test system: Rattus norvegicus; assay: Clearance in jugular and femoral vein precannulated Sprague-Dawley rat at 1 mg/kg, iv by LC/MS/MS analysis relative to hepatic blood flow; type: ADME, organism-based, Liver; design: dose 1 mg/kg, route intravenous; settings: in vivo
[2] = molecular target: Cytochrome P450 3A4 (Homo sapiens, UniProt P08684); assay: Inhibition of CYP3A4 in human liver microsomes using 7-benzyloxy-4-(trifluoromethyl)-coumarin as substrate after 30 mins by LC/MS/MS analysis; type: ADME, Microsome
Chain of Cytochrome P450 3A4 (P08684 whole entry): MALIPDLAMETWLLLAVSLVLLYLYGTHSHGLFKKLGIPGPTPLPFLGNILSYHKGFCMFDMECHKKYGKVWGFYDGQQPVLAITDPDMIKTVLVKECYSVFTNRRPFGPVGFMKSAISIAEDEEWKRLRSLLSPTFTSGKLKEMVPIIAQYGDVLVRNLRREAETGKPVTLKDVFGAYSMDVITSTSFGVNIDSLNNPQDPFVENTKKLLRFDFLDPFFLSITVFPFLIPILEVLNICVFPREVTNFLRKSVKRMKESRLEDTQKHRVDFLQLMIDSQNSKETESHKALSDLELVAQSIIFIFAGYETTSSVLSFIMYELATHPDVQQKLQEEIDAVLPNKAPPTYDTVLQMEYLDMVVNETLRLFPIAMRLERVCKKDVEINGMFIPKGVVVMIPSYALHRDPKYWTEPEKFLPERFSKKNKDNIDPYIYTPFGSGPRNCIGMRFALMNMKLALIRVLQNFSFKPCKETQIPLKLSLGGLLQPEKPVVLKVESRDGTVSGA

[3] = Metabolic stability in rat liver microsomes at 1 uM up to 60 mins by LC/MS/MS analysis relative to hepatic blood flow; type: ADME, Microsome; settings: read-out: Stability
[4] = molecular target: Voltage-gated inwardly rectifying potassium channel KCNH2 (Homo sapiens, UniProt Q12809); assay: Inhibition of human ERG expressed in HEK 293 cells by PatchXpress assay; type: cell-based, HEK293
Chain of Voltage-gated inwardly rectifying potassium channel KCNH2 (Q12809 whole entry): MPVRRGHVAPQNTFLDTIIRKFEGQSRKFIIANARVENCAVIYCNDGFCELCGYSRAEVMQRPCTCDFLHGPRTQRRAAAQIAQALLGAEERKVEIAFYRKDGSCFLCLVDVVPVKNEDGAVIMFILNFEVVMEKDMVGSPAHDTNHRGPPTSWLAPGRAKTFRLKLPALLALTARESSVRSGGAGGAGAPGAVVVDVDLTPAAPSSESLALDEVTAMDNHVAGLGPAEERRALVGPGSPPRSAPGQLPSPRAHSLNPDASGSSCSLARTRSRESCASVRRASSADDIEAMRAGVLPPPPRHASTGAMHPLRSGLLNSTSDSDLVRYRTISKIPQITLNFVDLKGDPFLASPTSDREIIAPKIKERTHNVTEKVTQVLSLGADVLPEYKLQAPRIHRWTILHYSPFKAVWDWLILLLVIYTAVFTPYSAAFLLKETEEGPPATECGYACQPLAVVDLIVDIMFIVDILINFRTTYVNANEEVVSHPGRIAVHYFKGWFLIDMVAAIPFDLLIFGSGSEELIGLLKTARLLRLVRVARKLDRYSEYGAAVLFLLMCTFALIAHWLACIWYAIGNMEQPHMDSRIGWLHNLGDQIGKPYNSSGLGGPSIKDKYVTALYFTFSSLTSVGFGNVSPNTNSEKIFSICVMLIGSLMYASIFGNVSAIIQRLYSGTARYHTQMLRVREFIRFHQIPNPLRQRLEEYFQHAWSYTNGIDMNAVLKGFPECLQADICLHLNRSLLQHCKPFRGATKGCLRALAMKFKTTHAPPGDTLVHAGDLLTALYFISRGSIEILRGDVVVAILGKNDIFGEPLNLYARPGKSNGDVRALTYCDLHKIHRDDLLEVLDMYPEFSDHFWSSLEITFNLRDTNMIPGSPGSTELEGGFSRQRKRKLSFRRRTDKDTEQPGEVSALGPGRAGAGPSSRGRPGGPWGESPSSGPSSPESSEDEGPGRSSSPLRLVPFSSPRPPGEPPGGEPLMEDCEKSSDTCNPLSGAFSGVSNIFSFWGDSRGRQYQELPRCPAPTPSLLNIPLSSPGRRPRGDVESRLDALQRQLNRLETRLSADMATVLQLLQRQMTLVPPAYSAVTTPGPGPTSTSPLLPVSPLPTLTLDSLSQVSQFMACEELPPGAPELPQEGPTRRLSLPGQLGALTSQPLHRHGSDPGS

[5] = molecular target: Cytochrome P450 2C19 (Homo sapiens, UniProt P33261); assay: Inhibition of CYP2C19 in human liver microsomes using 7-ethoxy-3-cyanocoumarin as substrate after 45 mins by LC/MS/MS analysis; type: ADME, Microsome
Chain of Cytochrome P450 2C19 (P33261 whole entry): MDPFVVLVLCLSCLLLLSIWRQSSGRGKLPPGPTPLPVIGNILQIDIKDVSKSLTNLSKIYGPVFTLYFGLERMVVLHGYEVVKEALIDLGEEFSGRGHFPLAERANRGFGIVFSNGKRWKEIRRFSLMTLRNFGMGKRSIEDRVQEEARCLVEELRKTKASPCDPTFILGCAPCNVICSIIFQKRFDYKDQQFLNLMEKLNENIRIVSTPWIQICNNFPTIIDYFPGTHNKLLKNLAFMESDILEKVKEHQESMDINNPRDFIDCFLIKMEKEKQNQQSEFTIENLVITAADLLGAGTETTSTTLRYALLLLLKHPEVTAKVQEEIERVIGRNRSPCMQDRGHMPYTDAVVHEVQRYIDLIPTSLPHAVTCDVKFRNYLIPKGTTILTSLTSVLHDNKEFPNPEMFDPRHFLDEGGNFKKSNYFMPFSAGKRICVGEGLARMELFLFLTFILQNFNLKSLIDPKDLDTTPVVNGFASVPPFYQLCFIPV

[6] = molecular target: Cytochrome P450 2D6 (Homo sapiens, UniProt P10635); assay: Inhibition of CYP2D6 in human liver microsomes using 3-[2-(N,N-diethyl-N-methylamino)ethyl]-7- methoxy-4-methylcoumarin as substrate after 45 mins by LC/MS/MS analysis; type: ADME, Microsome
Chain of Cytochrome P450 2D6 (P10635 whole entry): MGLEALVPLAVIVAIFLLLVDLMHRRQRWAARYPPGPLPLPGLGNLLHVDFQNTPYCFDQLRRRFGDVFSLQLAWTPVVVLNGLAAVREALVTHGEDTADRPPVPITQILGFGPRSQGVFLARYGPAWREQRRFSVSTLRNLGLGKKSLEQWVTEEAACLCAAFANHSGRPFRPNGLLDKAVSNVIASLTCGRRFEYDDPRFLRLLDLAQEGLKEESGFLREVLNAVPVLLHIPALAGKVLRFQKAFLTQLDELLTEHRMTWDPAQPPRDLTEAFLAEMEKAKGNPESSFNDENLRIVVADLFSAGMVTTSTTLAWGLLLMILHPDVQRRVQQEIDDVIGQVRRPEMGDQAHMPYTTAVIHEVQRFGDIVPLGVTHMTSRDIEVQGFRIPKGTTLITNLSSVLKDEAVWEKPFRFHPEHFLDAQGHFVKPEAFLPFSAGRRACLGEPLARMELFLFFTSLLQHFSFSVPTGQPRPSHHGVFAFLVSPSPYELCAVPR

[7] = molecular target: Cytochrome P450 2C9 (Homo sapiens, UniProt P11712); assay: Inhibition of CYP2C9 in human liver microsomes using 7-methoxy-4-(trifluoromethyl)-coumarin as substrate after 45 mins by LC/MS/MS analysis; type: ADME, Microsome
Chain of Cytochrome P450 2C9 (P11712 whole entry): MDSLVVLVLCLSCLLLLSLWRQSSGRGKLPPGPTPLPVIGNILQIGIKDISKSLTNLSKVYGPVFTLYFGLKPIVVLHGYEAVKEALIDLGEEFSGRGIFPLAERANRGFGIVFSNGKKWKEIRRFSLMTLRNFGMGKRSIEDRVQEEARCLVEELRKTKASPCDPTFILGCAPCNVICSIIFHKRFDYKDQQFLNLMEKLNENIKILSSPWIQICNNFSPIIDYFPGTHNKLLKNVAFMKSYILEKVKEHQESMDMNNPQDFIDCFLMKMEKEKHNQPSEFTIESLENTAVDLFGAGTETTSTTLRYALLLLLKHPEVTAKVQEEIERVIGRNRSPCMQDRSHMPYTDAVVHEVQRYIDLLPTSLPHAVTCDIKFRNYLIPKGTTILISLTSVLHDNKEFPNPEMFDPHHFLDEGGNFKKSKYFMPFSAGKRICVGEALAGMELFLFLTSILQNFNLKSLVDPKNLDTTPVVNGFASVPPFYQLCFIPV

[8] = Metabolic stability in human liver microsomes at 1 uM up to 60 mins by LC/MS/MS analysis relative to hepatic blood flow; type: ADME, Microsome; settings: read-out: Stability
[9] = Volume of distribution at steady state in jugular and femoral vein precannulated Sprague-Dawley rat at 1 mg/kg, iv by LC/MS/MS analysis; type: ADME, organism-based; design: dose 1 mg/kg, route intravenous; settings: in vivo, read-out: Vdss
[10] = Permeability of the compound by PAMPA; type: ADME; settings: read-out: permeability
Outline: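 Donor buffers were set to pH 5.0, 6.2 and 7.4 with NaOH, and ASB7.4 buffer was used as acceptor. Filters (0.45 pore, 125 μm thick) were lipid-coated. A 10 mM DMSO stock was diluted to 41.7 μM in donor buffer. The sandwich was incubated 4 h without stirring. Reference, donor and acceptor concentrations were read in duplicate by UV plate reader, and ratings were assigned from permeation velocity.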

[11] = Mean resident time in jugular and femoral vein precannulated Sprague-Dawley rat at 1 mg/kg, iv by LC/MS/MS analysis; type: ADME, organism-based; design: dose 1 mg/kg, route intravenous; settings: in vivo
[12] = molecular target: T1, Sodium/hydrogen exchanger 1 (Homo sapiens, UniProt P19634); assay: Inhibition of NHE1 in human HT-29 cells assessed as intracellular pH change after 30 mins; type: cell-based
T1 sequence (P19634 whole entry): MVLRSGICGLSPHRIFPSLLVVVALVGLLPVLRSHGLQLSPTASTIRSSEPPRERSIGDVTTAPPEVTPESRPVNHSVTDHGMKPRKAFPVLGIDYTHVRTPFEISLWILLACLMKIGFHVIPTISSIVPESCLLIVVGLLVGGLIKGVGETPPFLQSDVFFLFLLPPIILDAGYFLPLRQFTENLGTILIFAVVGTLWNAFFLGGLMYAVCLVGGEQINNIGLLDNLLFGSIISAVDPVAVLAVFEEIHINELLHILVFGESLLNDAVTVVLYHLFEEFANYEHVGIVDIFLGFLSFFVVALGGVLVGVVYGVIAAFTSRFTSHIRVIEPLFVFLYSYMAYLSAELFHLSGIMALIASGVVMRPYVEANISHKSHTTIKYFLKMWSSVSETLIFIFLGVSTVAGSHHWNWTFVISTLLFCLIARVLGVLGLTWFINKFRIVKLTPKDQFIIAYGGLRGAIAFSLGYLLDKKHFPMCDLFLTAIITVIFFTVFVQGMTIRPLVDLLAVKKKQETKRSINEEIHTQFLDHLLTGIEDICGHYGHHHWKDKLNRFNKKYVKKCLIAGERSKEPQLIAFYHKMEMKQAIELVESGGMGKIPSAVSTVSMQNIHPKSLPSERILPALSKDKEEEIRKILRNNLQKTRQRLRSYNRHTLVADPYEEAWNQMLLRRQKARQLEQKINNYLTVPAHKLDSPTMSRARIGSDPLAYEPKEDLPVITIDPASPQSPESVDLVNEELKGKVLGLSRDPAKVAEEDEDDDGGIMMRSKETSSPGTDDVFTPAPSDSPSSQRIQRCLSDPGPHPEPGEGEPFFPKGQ

[13] = Oral bioavailability in jugular and femoral vein precannulated Sprague-Dawley rat plasma at 5 mg/kg by LC/MS/MS analysis; type: ADME, organism-based
[14] = molecular target: T1, Sodium/hydrogen exchanger 1; assay: Inhibition of NHE1 in human HT-29 cells assessed as intracellular pH change after 30 mins in presence of plasma protein; type: cell-based
[15] = test system: Caco-2; assay: Efflux ratio of permeability from […] side in human Caco2 cells at 10 uM up to 150 mins; type: ADME, cell-based; settings: caco-2, 2.5 h

CL [1]	IC50 [2]	IC50 [5]	Vd [9]	MRT [11]	IC50 [12]	bioavailability [13]	inhibition [14]	Ratio [15]	SMILES	hepatic extraction ratio at 1 h, 1 µM [3]	IC50 [4]	IC50 [6]	IC50 [7]	hepatic extraction ratio at 1 h, 1 µM [8]	Papp [10]
21%	> 30 µM	8 µM	1.3 L/kg	84 min	0.01 µM				COCC(=O)N1CCC(c2ccc(C(=O)NC(=N)N)cc2C(F)(F)F)CC1	0.36	> 30 µM	> 30 µM	25 µM	0.06	≥ 2 ×10⁻⁶ cm/s
82%			1.3 L/kg	24 min		37%			CC(C)c1ccc(C(=O)NC(=N)N)cc1S(C)(=O)=O [CARIPORIDE]						
					0.172 µM		Active		N=C(N)NC(=O)c1ccc(N2CCCC(NC(=O)c3ccc[nH]3)C2)c(C(F)(F)F)c1 (racemic)						
24%	7 µM	9 µM	1.3 L/kg	78 min	0.028 µM	42%			N=C(N)NC(=O)c1ccc(N2CCN(C(=O)c3ccc[nH]3)CC2)c(C(F)(F)F)c1 [SABIPORIDE]						
					0.041 µM		Active		N=C(N)NC(=O)c1ccc(N2CCC(NC(=O)c3ccc[nH]3)CC2)c(C(F)(F)F)c1						
54%			0.95 L/kg	18 min	0.015 µM	1%		14	CCC(=O)N1CCC(c2cc(C)c(C(=O)NC(=N)N)cc2S(C)(=O)=O)CC1						
					0.005 µM				CC(=O)N1CCC(c2cc(C)c(C(=O)NC(=N)N)cc2C(F)(F)F)CC1		7 µM				
47%			1 L/kg	21.6 min	0.015 µM	4%			CC(=O)N1CCC(c2cc(C)c(C(=O)NC(=N)N)cc2S(C)(=O)=O)CC1						

SMILES	CL [1]	IC50 [2]	IC50 [5]	Vd [9]	MRT [11]	IC50 [12]	bioavailability [13]	inhibition [14]	Ratio [15]	hepatic extraction ratio at 1 h, 1 µM [3]	IC50 [4]	IC50 [6]	IC50 [7]	hepatic extraction ratio at 1 h, 1 µM [8]	Papp [10]
N#Cc1ccc(C(=O)N2CCC(c3ccc(C(=O)NC(=N)N)cc3C(F)(F)F)CC2)cc1	19%	11 µM	15 µM	6.5 L/kg	510 min					0.2	4 µM	> 30 µM	13 µM	< 0.11	≥ 2 ×10⁻⁶ cm/s
